Laboratory results: ChEMBL document CHEMBL1157534, “Discovery of novel, potent benzamide inhibitors of 11beta-hydroxysteroid dehydrogenase type 1 (11beta-HSD1) exhibiting oral activity in an enzyme inhibition ex vivo model” (J Med Chem, 2008)

How the values were obtained:
[1] = Metabolic stability in rat liver microsomes assessed as compound remaining at 1 uM after 30 mins; assay type: ADME, Microsome; conditions: read-out: Stability
[2] = biological target: T1, 11-beta-hydroxysteroid dehydrogenase 1 (Homo sapiens, UniProt P28845); assay: Inhibition of human cloned 11beta-HSD1 by scintillation proximity assay
[3] = Metabolic stability in human liver microsomes assessed as compound remaining at 1 uM after 30 mins; assay type: ADME, Microsome; conditions: read-out: Stability
[4] = biological target: T1, 11-beta-hydroxysteroid dehydrogenase 1; assay: Inhibition of human recombinant 11beta-HSD1 expressed in HEK293 cells in presence of 3% human serum albumin; assay type: cell-based
[5] = biological target: T1, 11-beta-hydroxysteroid dehydrogenase 1; assay: Inhibition of human recombinant 11beta-HSD1 expressed in HEK293 cells; assay type: cell-based
[6] = biological target: T2, 11-beta-hydroxysteroid dehydrogenase type 2 (Homo sapiens, UniProt P80365); assay: Inhibition of 11beta-HSD2 by scintillation proximity assay
T2 sequence (P80365 whole entry): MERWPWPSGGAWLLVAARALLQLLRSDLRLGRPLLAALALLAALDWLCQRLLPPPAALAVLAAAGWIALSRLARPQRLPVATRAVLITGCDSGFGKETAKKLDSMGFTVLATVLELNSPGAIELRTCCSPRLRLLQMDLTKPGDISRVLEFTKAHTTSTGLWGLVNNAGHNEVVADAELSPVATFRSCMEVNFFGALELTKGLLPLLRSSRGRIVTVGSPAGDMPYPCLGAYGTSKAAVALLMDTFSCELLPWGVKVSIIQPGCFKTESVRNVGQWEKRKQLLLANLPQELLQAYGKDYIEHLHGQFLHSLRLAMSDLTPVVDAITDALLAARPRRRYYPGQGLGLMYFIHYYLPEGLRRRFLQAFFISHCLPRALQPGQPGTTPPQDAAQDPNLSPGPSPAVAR

Rattus norvegicus [7] = assay: Clearance in rat at 0.17 mg/kg, iv; assay type: ADME, organism-based; parameters: dose 0.17 mg/kg, route intravenous; conditions: in vivo
Summary of the method: (§1)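 Rats were given a single iv dose of 0.17 mg/kg, with a parallel 2.0 mg/kg oral arm. Clearance, half-life, Vdss and AUC were derived from the iv data.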

[8] = Half life in rat at 0.17 mg/kg, iv; assay type: ADME, organism-based; parameters: dose 0.17 mg/kg, route intravenous; conditions: in vivo; summary of the method: as §1
[9] = Volume of distribution at steady state in rat at 0.17 mg/kg, iv; assay type: ADME, organism-based; parameters: dose 0.17 mg/kg, route intravenous; conditions: in vivo, read-out: Vdss; summary of the method: as §1
Rattus norvegicus [10] = assay: AUC in rat at 0.17 mg/kg, iv; assay type: ADME, organism-based, Plasma; parameters: dose 0.17 mg/kg, route intravenous; conditions: in vivo; summary of the method: as §1
[11] = Oral bioavailability in rat at 2.0 mg/kg; assay type: ADME, organism-based; conditions: in vivo
Summary of the method: (§2)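 Oral bioavailability came from a 2.0 mg/kg po dose compared against an iv arm. The iv dose was 0.5 mg/kg in monkey, dog and one rat group, and 0.17 mg/kg in the other rat group.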

[12] = biological target: T1, 11-beta-hydroxysteroid dehydrogenase 1; assay: Inhibition of 11beta-HSD1 in human adipocytes; assay type: cell-based
[13] = Drug level in of cynomolgus monkey mesenteric fat at 10 mg/kg, po; assay type: ADME, organism-based, Macaca fascicularis; parameters: dose 10 mg/kg, route oral; conditions: in vivo
Summary of the method: (§3)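 Cynomolgus monkeys received an oral dose of 2 or 10 mg/kg and were sacrificed 2 h postdose. Mesenteric fat was excised and compound levels were determined in adipose (ng/g) and in plasma.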

[14] = Volume of distribution at steady state in rat at 0.5 mg/kg, iv; assay type: ADME, organism-based; parameters: dose 0.5 mg/kg, route intravenous; conditions: in vivo, read-out: Vdss
Summary of the method: (§4)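 Single iv dose of 0.5 mg/kg in rat, cynomolgus monkey or dog. This dose group was run alongside a 2.0 mg/kg oral arm. Clearance, half-life, Vdss and AUC were taken from the iv arm.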

Rattus norvegicus [15] = assay: AUC in rat at 0.5 mg/kg, iv; assay type: ADME, organism-based, Plasma; parameters: dose 0.5 mg/kg, route intravenous; conditions: in vivo; summary of the method: as §4
[16] = Volume of distribution at steady state in dog at 0.5, iv; assay type: ADME, organism-based, Canis lupus familiaris; conditions: in vivo, read-out: Vdss; summary of the method: as §4
[17] = Volume of distribution at steady state in cynomolgus monkey at 0.5, iv; assay type: ADME, organism-based, Macaca fascicularis; conditions: in vivo, read-out: Vdss; summary of the method: as §4
[18] = Inhibition of cynomolgus monkey recombinant 11beta-HSD1; parameters: species or system Macaca fascicularis
Canis familiaris [19] = assay: AUC in dog at 0.5, iv; assay type: ADME, organism-based, Canis lupus familiaris, Plasma; conditions: in vivo; summary of the method: as §4
Cynomolgus monkey [20] = assay: AUC in cynomolgus monkey at 0.5, iv; assay type: ADME, organism-based, Macaca fascicularis, Plasma; conditions: in vivo; summary of the method: as §4
[21] = Drug level in of cynomolgus monkey mesenteric fat at 2 mg/kg, po; assay type: ADME, organism-based, Macaca fascicularis; parameters: dose 2 mg/kg, route oral; conditions: in vivo; summary of the method: as §3
[22] = Oral bioavailability in cynomolgus monkey at 2.0; assay type: ADME, organism-based, Macaca fascicularis; conditions: in vivo; summary of the method: as §2
[23] = Oral bioavailability in dog at 2.0; assay type: ADME, organism-based, Canis lupus familiaris; conditions: in vivo; summary of the method: as §2
[24] = Half life in cynomolgus monkey at 0.5, iv; assay type: ADME, organism-based, Macaca fascicularis; conditions: in vivo; summary of the method: as §4
Cynomolgus monkey [25] = assay: Clearance in cynomolgus monkey at 0.5 mg/kg, iv; assay type: ADME, organism-based, Macaca fascicularis; parameters: dose 0.5 mg/kg, route intravenous; conditions: in vivo; summary of the method: as §4
Plasma = assay: Drug level in of cynomolgus monkey plasma at 2 mg/kg, po; assay type: ADME, organism-based, Macaca fascicularis; parameters: dose 2 mg/kg, route oral; conditions: in vivo; summary of the method: as §3
[26] = Half life in rat at 0.5 mg/kg, iv; assay type: ADME, organism-based; parameters: dose 0.5 mg/kg, route intravenous; conditions: in vivo; summary of the method: as §4
Rattus norvegicus [27] = assay: Clearance in rat at 0.5 mg/kg, iv; assay type: ADME, organism-based; parameters: dose 0.5 mg/kg, route intravenous; conditions: in vivo; summary of the method: as §4
Cynomolgus monkey [28] = assay: Ex vivo inhibition of 11beta-HSD1 in orally dosed cynomolgus monkey mesenteric fat assessed as [3H][…] production; conditions: Macaca fascicularis, oral
Canis familiaris [29] = assay: Clearance in dog at 0.5 mg/kg, iv; assay type: ADME, organism-based, Canis lupus familiaris; parameters: dose 0.5 mg/kg, route intravenous; conditions: in vivo; summary of the method: as §4
[30] = Half life in dog at 0.5, iv; assay type: ADME, organism-based, Canis lupus familiaris; conditions: in vivo; summary of the method: as §4
[31] = Clearance in rat; assay type: ADME, organism-based; conditions: in vivo

T1 sequence (P28845 whole entry): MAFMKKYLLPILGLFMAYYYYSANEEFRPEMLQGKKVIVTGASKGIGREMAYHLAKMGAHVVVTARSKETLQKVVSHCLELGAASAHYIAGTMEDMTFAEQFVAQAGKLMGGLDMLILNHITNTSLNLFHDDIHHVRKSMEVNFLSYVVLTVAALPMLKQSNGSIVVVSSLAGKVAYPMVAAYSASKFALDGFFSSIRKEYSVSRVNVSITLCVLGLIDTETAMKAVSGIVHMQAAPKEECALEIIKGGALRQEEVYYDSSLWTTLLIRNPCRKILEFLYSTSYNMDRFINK

Row | Structure (SMILES) | remaining at 0.5 h, 1 µM [1] [%] | IC50 [2] [nM] | remaining at 0.5 h, 1 µM [3] [%] | IC50 [4] [nM] | IC50 [5] [nM] | IC50 [6] [nM] | IC50 [12] [nM] | also measured
1 | C[C@](O)(c1ccc(C(=O)N(C2CCCCC2)C2CC2)cc1)C(F)(F)F | < 5 | 0.8 | 81 | 38 | 2.4 | > 10000 |  | 
2 | C[C@](O)(c1ccc(C(=O)N(C2CC2)[C@H]2CC[C@H](c3ccc(C#N)cc3)CC2)cc1)C(F)(F)F | > 90 | 0.7 | > 90 | 161 | 12 | > 10000 | 3.4 | CL (Rattus norvegicus [7]): 0.11 L/h/kg; half-life [8]: 15.7 h; Vd [9]: 2.5 L/kg; AUC (Rattus norvegicus [10]): 1.59 µg·h/mL; bioavailability [11]: 29%
3 | C[C@](O)(c1ccc(C(=O)N(CC(F)(F)F)C2CCCCC2)cc1)C(F)(F)F | < 5 | 2.6 | 17 | 163 | 24 |  |  | 
4 | C[C@](O)(c1ccc(C(=O)N(C2CC2)[C@H]2CC[C@H](F)CC2)cc1)C(F)(F)F | 16 | 6.6 | 81 | 140 |  | > 10000 | 4.1 | 
5 | C[C@H]1CCCCN1S(=O)(=O)c1ccc(C(C)(O)C(F)(F)F)cc1 (stereo partly drawn) |  |  |  |  | 2.1 |  |  | 
6 | C[C@](O)(c1ccc(C(=O)N(C2CC2)[C@H]2CC[C@H](c3cccnc3)CC2)cc1)C(F)(F)F | 51 | 1.4 | > 90 | 124 | 5.8 | > 10000 | 3 | Drug uptake [13]: 2890 ng/g; Vd [14]: 6.7 L/kg; AUC (Rattus norvegicus [15]): 0.481 µg·h/mL; Vd [16]: 3.5 L/kg; Vd [17]: 8.1 L/kg; IC50 [18]: 39 nM; AUC (Canis familiaris [19]): 0.915 µg·h/mL; AUC (Cynomolgus monkey [20]): 1.01 µg·h/mL; Drug uptake [21]: 1211 ng/mL; bioavailability [22]: 64%; bioavailability [23]: 4%; half-life [24]: 11.2 h; CL (Cynomolgus monkey [25]): 0.5 L/h/kg; Drug uptake (Plasma): 604 ng/mL; half-life [26]: 4.5 h; CL (Rattus norvegicus [27]): 1 L/h/kg; bioavailability [11]: 72%; ED50 (Cynomolgus monkey [28]): 2 mg/kg; CL (Canis familiaris [29]): 0.6 L/h/kg; half-life [30]: 9.3 h
7 | C[C@](O)(c1ccc(C(=O)N(C2CC2)[C@H]2CC[C@H](CCC#N)CC2)cc1)C(F)(F)F | 42 | 0.7 | > 90 | 11 | 1.3 | > 10000 | 0.2 | CL (Rattus norvegicus [7]): 1.28 L/h/kg; half-life [8]: 0.5 h; Vd [9]: 0.91 L/kg; AUC (Rattus norvegicus [10]): 0.393 µg·h/mL; bioavailability [11]: 83%
8 | C[C@](O)(c1ccc(C(=O)N(C2CC2)[C@H]2CC[C@H](c3ccccc3)CC2)cc1)C(F)(F)F | > 90 | 1.3 | > 90 | 155 | 16 | > 10000 | 9.8 | 
9 | CCN(C(=O)c1ccc([C@](C)(O)C(F)(F)F)cc1)C1CCCCC1 | < 5 | 1.3 | 5 | 25 | 1.3 |  |  | clearance [31]: 3.1 L/h/kg
10 | CC(O)(c1ccc(C(=O)N(CC2CC2)C2CCCCC2)cc1)C(F)(F)F (racemic) | < 5 | 9 | 23 | 849 | 38 |  |  | 
11 | C[C@](O)(c1ccc(C(=O)N(C2CC2)[C@H]2CC[C@@H](c3ccccc3)CC2)cc1)C(F)(F)F | < 5 | 6.1 | 9 | 123 | 18 | > 10000 |  | 
